Measured values published in ChEMBL document CHEMBL1667799, “HIV-1 integrase strand-transfer inhibitors: design, synthesis and molecular modeling investigation” (Eur J Med Chem, 2011).

Columns and labels:
[1] = molecular target: Human immunodeficiency virus type 1 integrase (Human immunodeficiency virus 1, UniProt Q7ZJM1); assay: Inhibition of HIV-1 integrase after 1 hr by ELISA
[2] = test system: Human immunodeficiency virus 1; assay: Antiviral activity against HIV1 3B infected in human MT4 cells assessed as inhibition of virus-induced cytopathic effect by MTT assay; type: functional, organism-based; conditions: Human immunodeficiency virus 1, 3B
Outline: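 HIV-1 IIIB stock titrated on MT-4 cells to set CCID50. MT-4 cells infected with 100–300 CCID50 in presence of five-fold serial drug dilutions. Viability read by MTT reduction to formazan, measured spectrophotometrically. EC50 is concentration giving 50% protection against viral CPE. Values are averages ± SD.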

[3] = Cytotoxicity against human MT4 cells by MTT assay; type: cell-based
Outline: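 MT-4 cell viability read by MTT reduction to formazan by mitochondrial dehydrogenase, measured spectrophotometrically, across drug dilutions. CC50 is concentration reducing MT-4 viability by 50%. Values are averages ± SD.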

[4] = Selectivity index, ratio of CC50 for human MT4 cells to EC50 for HIV13B; type: toxicity, cell-based; conditions: read-out: Ratio CC50/EC50
Outline: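 Index calculated as CC50/EC50. CC50 is the concentration reducing MT-4 viability by 50%. EC50 is 50% protection against HIV-1 IIIB CPE after infection with 100–300 CCID50, across five-fold serial dilutions. Both are read by MTT assay.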

[5] = molecular target: Human immunodeficiency virus type 1 integrase (Human immunodeficiency virus 1) (UniProt Q7ZJM1)
Human immunodeficiency virus type 1 integrase (Human immunodeficiency virus 1), sequence (Q7ZJM1 as listed by the source): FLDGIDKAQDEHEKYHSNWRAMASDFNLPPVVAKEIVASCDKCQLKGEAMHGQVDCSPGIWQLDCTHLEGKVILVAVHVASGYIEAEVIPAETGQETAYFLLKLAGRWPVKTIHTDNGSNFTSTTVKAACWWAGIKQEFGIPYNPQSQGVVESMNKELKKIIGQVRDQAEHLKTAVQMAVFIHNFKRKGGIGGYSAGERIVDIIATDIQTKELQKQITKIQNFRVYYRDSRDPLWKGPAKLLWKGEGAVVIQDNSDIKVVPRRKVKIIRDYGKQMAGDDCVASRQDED

Human immunodeficiency virus type 1 integrase, sequence (Q7ZJM1 whole entry): as the sequence (Q7ZJM1 as listed by the source) above

| Structure (SMILES) | IC50 [1] | EC50 [2] | CC50 [3] | selectivity ratio [4] | C50 [5] |
| --- | --- | --- | --- | --- | --- |
| COc1ccc2c(C(=O)/C=C(\O)C(=O)O)cn(Cc3ccc(F)cc3)c2c1OC | 3.55 µM | 14.7 µM | 130 µM | 9 | 6.37 µM |
| CCOC(=O)/C(O)=C/C(=O)c1cn(Cc2ccc(F)cc2)c2cc(OC)c(OC)cc12 | 4.4 µM | > 21.8 µM | 21.8 µM | < 1 | 7.69 µM |
| CCOC(=O)/C(O)=C/C(=O)c1cn(Cc2ccc(F)cc2)c2cc(OC)cc(OC)c12 | 2.79 µM | 2.48 µM | 55.4 µM | 22 | 1.29 µM |
| COc1ccc2c(c(C(=O)/C=C(\O)C(=O)O)cn2Cc2ccc(F)cc2)c1OC | 1.45 µM | 1.21 µM | 126 µM | 104 | 0.047 µM |
| CCOC(=O)/C(O)=C/C(=O)c1cn(Cc2ccc(F)cc2)c2c(OC)ccc(OC)c12 | – | – | – | – | 0.66 µM |
| COc1cccc2c1c(C(=O)/C=C(\O)C(=O)O)cn2Cc1ccc(F)cc1 | – | – | – | 70 | 0.14 µM |
| CCOC(=O)/C(O)=C/C(=O)c1cn(Cc2ccc(F)cc2)c2ccc(OC)c(OC)c12 | 0.9 µM | 3.96 µM | 111 µM | 28 | 0.015 µM |
| Cc1nnc(C(=O)NC(C)(C)c2nc(C(=O)NCc3ccc(F)cc3)c(O)c(=O)n2C)o1 | – | – | > 18 µM | – | – |
| COc1cc(OC)c2c(C(=O)/C=C(\O)C(=O)O)cn(Cc3ccc(F)cc3)c2c1 | 0.47 µM | 3.2 µM | 20.7 µM | 6 | 0.28 µM |
| CCOC(=O)/C(O)=C/C(=O)c1cn(Cc2ccc(F)cc2)c2c(OC)c(OC)ccc12 | 7.41 µM | 10.4 µM | 119 µM | 11 | 17.4 µM |
| COc1cc(OC)c2c(c1)c(C(=O)/C=C(\O)C(=O)O)cn2Cc1ccc(F)cc1 | 0.251 µM | 8.51 µM | 58.5 µM | 7 | 0.006 µM |
| COc1cc2c(C(=O)/C=C(\O)C(=O)O)cn(Cc3ccc(F)cc3)c2cc1OC | 0.547 µM | 10.5 µM | 65.5 µM | 6 | 0.119 µM |
| CCOC(=O)/C(O)=C/C(=O)c1cn(Cc2ccc(F)cc2)c2c(OC)cc(OC)cc12 | 18.1 µM | > 62.1 µM | 62.1 µM | < 1 | 34.9 µM |
